Experimental data pooled from the literature.
Compare with care: the assays were run in different laboratories.
SIRT2: NAD-dependent protein deacetylase sirtuin-2 (SIRT2, Homo sapiens, UniProt Q8IXJ6)
AMY2: Pancreatic alpha-amylase (AMY2, Sus scrofa, UniProt P00690)
Hydroxyacylglutathione hydrolase, mitochondrial: Hydroxyacylglutathione hydrolase, mitochondrial (Homo sapiens, UniProt Q16775)
HSD11B2: 11-beta-hydroxysteroid dehydrogenase type 2 (HSD11B2, Homo sapiens, UniProt P80365)
CHRM2: Muscarinic acetylcholine receptor M2 (CHRM2, Homo sapiens, UniProt P08172)

CCOCCOCCOCCNC(=S)NCCCC[C@H](NS(C)(=O)=O)C(=O)N[C@H](C)C(=O)N[C@@H](CCCNC(=N)N)C(N)=O
inhibition (SIRT2; enzyme activity; inhibitor; 100 µM): 13%

Cc1cccc(N(O)N=Nc2ccc(S(=O)(=O)Nc3onc(C)c3C)cc2)c1
inhibition (AMY2; enzyme activity; inhibitor; 240 µg/mL): 52.6%

O=C1CC(CCNC(=S)NCCCC[C@H](NS(=O)(=O)c2cccc(F)c2)C(=O)N[C@@H](Cc2c[nH]c3ccccc23)C(=O)NC2CCC2)=NO1
inhibition (SIRT2; enzyme activity; inhibitor; 10 µM): 9%

Cc1ccc(N(O)N=Nc2ccc(S(=O)(=O)Nc3onc(C)c3C)cc2)cc1
inhibition (AMY2; enzyme activity; inhibitor; 60 µg/mL): 21.1%

CCCC(=S)NCCCC[C@H](NS(C)(=O)=O)C(=O)N[C@H](C)C(=O)N[C@@H](CCCNC(=N)N)C(N)=O
inhibition (SIRT2; enzyme activity; inhibitor; 10 µM): 31%

c1ccc(CN(CCN(Cc2ccccn2)Cc2ccccn2)Cc2ccccn2)nc1
inhibition (Hydroxyacylglutathione hydrolase, mitochondrial; cell-free assay; 100 µM): 47.6%

CCCCc1oc2ccccc2c1C(=O)c1cc(I)c(OCCN(CC)CC)c(I)c1
inhibition (HSD11B2; enzyme activity; inhibitor; 20 µM; lysate): < 40%

COc1cc(C=CC(=O)CC(c2ccc([N+](=O)[O-])cc2)n2ccnc2)ccc1O (centres unmarked)
inhibition (AMY2; enzyme activity; inhibitor; absorbance; 5 µg/mL): 75.6%

Oc1cccc(Nc2nc(-c3ccc(F)cc3F)cs2)c1
inhibition (CHRM2; cell-free assay; 10 µM): -43.3%

CN(CCOc1ccc(CC2SC(=O)NC2=O)cc1)c1ccccn1 (centres unmarked)
inhibition (HSD11B2; enzyme activity; inhibitor; 20 µM; lysate): < 40%

CCCN(O)N=Nc1ccc(S(=O)(=O)Nc2cc(C)on2)cc1
inhibition (AMY2; enzyme activity; inhibitor; 240 µg/mL): 57.9%

COc1cc(C=CC(=O)CC(c2ccc(N(C)C)cc2)n2ccnc2)ccc1O (centres unmarked)
inhibition (AMY2; enzyme activity; inhibitor; absorbance; 1.25 µg/mL): 58.2%

O=C(NC1CCC1)[C@H](Cc1c[nH]c2ccccc12)NC(=O)[C@H](CCCCNC(=S)NCCn1nn[nH]c1=O)NS(=O)(=O)c1cccc(F)c1
inhibition (SIRT2; enzyme activity; inhibitor; 100 µM): 8%

CCN(c1cc(C#CCN2CCOCC2)cc(C(=O)NCc2c(C)cc(C)[nH]c2=O)c1C)[C@H]1CC[C@H](N(C)CCOC)CC1
inhibition (N-lysine methyltransferase SMYD2 (SMYD2, Homo sapiens, UniProt Q9NRG4); enzyme activity; inhibitor; 1 µM): 8%

CC/C(=N\NC(=O)NCc1cccc(O)c1)c1ccc(O)c(C)c1O
inhibition (Fibroblast growth factor receptor 3 (FGFR3, Homo sapiens, UniProt P22607, V555L); enzyme activity; inhibitor; 0.1 µM): -0.1%

O=C(O)CN1CCN(CC(=O)O)CCN(CC(=O)O)CC1
inhibition (Hydroxyacylglutathione hydrolase, mitochondrial; cell-free assay; 100 µM): 0.85%

O=C(c1ccc(F)cc1)N(Cc1ccccc1)C1CCCCC1
inhibition (CHRM2; cell-free assay; 10 µM): 16%

C[C@H]1O[C@H](O[C@H]2[C@H](O)[C@@H](O)[C@@H](O[C@H]3[C@H](O)[C@@H](O)C(O)O[C@@H]3CO)O[C@@H]2CO)[C@H](O)[C@@H](O)[C@@H]1N[C@H]1C=C(CO)[C@@H](O)[C@H](O)[C@H]1O (some centres unmarked)
inhibition (AMY2; enzyme activity; inhibitor; 150 µg/mL): 84.7%

CC(C)c1c(C(=O)Nc2ccccc2)c(-c2ccccc2)c(-c2ccc(F)cc2)n1CC[C@@H](O)C[C@@H](O)CC(=O)O
inhibition (HSD11B2; enzyme activity; inhibitor; 20 µM; lysate): < 40%

CN(O)N=Nc1ccc(S(=O)(=O)Nc2nccs2)cc1
inhibition (AMY2; enzyme activity; inhibitor; 300 µg/mL): 78.9%

CCCCNC(=S)NCCCC[C@H](NS(=O)(=O)c1cccc(F)c1)C(=O)N[C@@H](Cc1c[nH]c2ccccc12)C(=O)NC1CCC1
inhibition (SIRT2; enzyme activity; inhibitor; 1 µM): 32%

Cc1noc(NS(=O)(=O)c2ccc(N=NN(O)c3ccccc3)cc2)c1C
inhibition (AMY2; enzyme activity; inhibitor; 300 µg/mL): 73.7%

COc1cc(C=Cc2cc(-c3ccc(N(C)C)cc3)nc(O)n2)ccc1O
inhibition (AMY2; enzyme activity; inhibitor; absorbance; 1.25 µg/mL): 50.3%

CC(=S)NCCCC[C@H](NC(=O)OCc1ccccc1)C(=O)N[C@@H](Cc1c[nH]c2ccccc12)C(=O)N[C@@H](CCCNC(=N)N)C(N)=O
inhibition (SIRT2; enzyme activity; inhibitor; 1 µM): 20%

Cc1noc(NS(=O)(=O)c2ccc(N=NN(C)O)cc2)c1C
inhibition (AMY2; enzyme activity; inhibitor; 120 µg/mL): 42.1%

CCOCCOCCNC(=S)NCCCC[C@H](NS(C)(=O)=O)C(=O)N[C@H](C)C(=O)N[C@@H](CCCNC(=N)N)C(N)=O
inhibition (SIRT2; enzyme activity; inhibitor; 100 µM): 16%

Cc1ccc(N(O)N=Nc2ccc(S(=O)(=O)Nc3cc(C)on3)cc2)cc1
inhibition (AMY2; enzyme activity; inhibitor; 300 µg/mL): 78.9%

CCCCCCCCCCCCNC(=S)NCCCC[C@H](NC(=O)OCc1ccccc1)C(=O)N[C@@H](Cc1c[nH]c2ccccc12)C(=O)N[C@@H](CC(N)=O)C(N)=O
inhibition (SIRT2; enzyme activity; inhibitor; 100 µM): 16%

COc1cc(C=Cc2cc(-c3ccccc3)nc(O)n2)ccc1O
inhibition (AMY2; enzyme activity; inhibitor; absorbance; 2.5 µg/mL): 66.3%
